Assay results as given in paper PMC8570090 (Bioorganic & medicinal chemistry letters, 2020).

What was measured:
Stability of PI-103BE = type: in vitro ADME; settings: species found after treatment with PI-103BE (9); for Fraction in culture medium: all time points
[1] = Single dose pharmacokinetics in mice, intraperitoneal injection; type: in vivo
[2] = Single dose pharmacokinetics in mice, oral gavage; type: in vivo; settings: single oral dose 10 mg/kg
In short: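 Female ovariectomized Nu/Nu mice, 4–6 weeks old (n = 5), received a single 10 mg/kg dose by gavage in 5% DMSO/40% PEG 400/55% saline. Orbital-sinus blood was drawn at 0.5, 1, 3, 8 and 24 h, with one sampling per group, into EDTA. Plasma was separated at 4 °C and frozen at −80 °C. Drug and metabolites were quantified by C18 UHPLC–MS (formic acid water/acetonitrile gradient).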

[3] = system: human breast adenocarcinoma MDA-MB-231; test: In vitro antiproliferative assay; type: cell-based; settings: Fig. 5
In short: (§1)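 Cells seeded at 50,000 per well in DMEM with 5% FBS. Exposed for 4 days to test compound at 6 concentrations, with DMSO vehicle and a reference compound as positive control. Cell numbers counted on a Coulter counter. Survival ratio is treated over vehicle cell number. IC50 taken from dose-response curves. Run in triplicate, mean ± SD.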

[4] = system: human cervical cancer HeLa; test: In vitro antiproliferative assay; type: cell-based; settings: Fig. 5
In short: as §1

[5] = system: human prostate carcinoma 22Rv1; test: In vitro antiproliferative assay; type: cell-based; settings: Fig. 5
In short: as §1

[6] = system: human lung carcinoma A549; test: In vitro antiproliferative assay; type: cell-based; settings: Fig. 5
In short: as §1

[7] = system: panel of cancer cell lines; test: In vitro antiproliferative activity, panel of six cancer cell lines; type: cell-based, human; settings: IC50 ratio across A549, MDA-MB-231, HeLa, 22Rv1, PC-3, SKOV-3
In short: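 Cells plated at 50,000 per well in DMEM with 5% FBS and exposed for 4 days to test compound at 6 doses. DMSO served as vehicle control and the parent inhibitor as positive control. Cells were counted on a Coulter counter. Survival ratio is treated over vehicle cell number, and IC50 is taken from dose-response curves. Run in triplicate, mean ± SD.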

Structure (SMILES) | Fraction of total drug content in cell culture media (Stability of PI-103BE; 0.5 h) | Fraction of total drug content in cell culture media (Stability of PI-103BE; 1 h) | Fraction of total drug content in cell culture media (Stability of PI-103BE; 3 h) | Fraction of total drug content in cell culture media (Stability of PI-103BE; 8 h) | Fraction of total drug content in cell culture media (Stability of PI-103BE; 24 h) | Fraction in culture medium (Stability of PI-103BE) | Peak plasma concentration of PI-103, times lower than after i.p. PI-103BE ([1]; 10 mg/kg IP, 7-treated vs PI-103BE-treated) | Oral bioavailability [2] | Antiproliferative activity [3] | Antiproliferative activity [4] | Antiproliferative activity [5] | Antiproliferative activity [6] | Concentration in cell culture media (Stability of PI-103BE; 3 h) | Concentration in cell culture media (Stability of PI-103BE; 8 h) | Concentration in cell culture media (Stability of PI-103BE; 24 h) | PI-103BE in plasma ([1]; 10 mg/kg IP of labelled compound, analyte PI-103BE) | Times less potent than PI-103 (7) [7]
Oc1cccc(-c2nc(N3CCOCC3)c3oc4ncccc4c3n2)c1 [PI-103 (7), 3-(4-Morpholinopyrido[3′,2′:4,5]furo[3,2-d]pyrimidin-2-yl)phenol, reference compound] | 2.02% | 2.52% | 3.30% | 3.27% | 3.81% | < 4% | 10 times | no oral bioavailability | – | – | – | – | – | – | – | – | –
OB(O)c1cccc(-c2nc(N3CCOCC3)c3oc4ncccc4c3n2)c1 [PI-103BA (10), (3-(4-Morpholinopyrido[3′,2′:4,5]furo[3,2-d]pyrimidin-2-yl)phenyl)boronic acid] | 97.95% | – | 96.70% | 96.73% | 96.19% | > 95% | – | – | dose dependent antiproliferative activities | dose dependent antiproliferative activities | dose dependent antiproliferative activities | dose dependent antiproliferative activities | – | – | – | – | –
CC1(C)OB(c2cccc(-c3nc(N4CCOCC4)c4oc5ncccc5c4n3)c2)OC1(C)C [PI-103BE (9), 4-Morpholino-2-(3-(4,4,5,5-tetramethyl-1,3,2-dioxaborolan-2-yl)phenyl)pyrido[3′,2′:4,5] furo[3,2-d]pyrimidine] | 1.61% | 0.32% | 0% | 0% | 0% | – | – | – | – | – | – | – | 0 nM | 0 nM | 0 nM | no PI-103BE was detected in plasma | 3 ~ 24 times
